Consider four compounds from publication PMC10751876 (Current research in chemical biology, 2023).

Data set [1] has as its system bloodstream T. brucei parasites (procyclin protein). Nature of the data set: Procyclin surface protein expression, anti-EP1 flow cytometry. Type of data set: cell-based. To be noted: negative control, 3 days. Background: A flow cytometer gives signals particle by particle.
Data set [2] relates to EP1/GFP reporter parasites. The experiment in a line: EP1/GFP reporter flow cytometry in bloodstream parasites. Type of data set: cell-based, T. brucei. The note with it: for EP1/GFP mean fluorescence intensity: 3 days. The method in brief: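 Bloodstream Lister 427 L224 T. brucei (VSG3/BES7-NeoR, VSG2/BES1-PuroR) carrying an EP1/GFP reporter construct, grown in HMI-9 at 37 °C, 5% CO2. Parasites were treated 2 or 3 days, with DMSO as vehicle control. GFP mean fluorescence intensity was read by flow cytometry. Three biological replicates, SD shown; two-tailed unpaired t-test against DMSO.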

Data set [3] has as its system bloodstream T. brucei parasites. Nature of the data set: Growth inhibition of bloodstream parasites. To be noted: Trypanosoma brucei, 48 h, read-out: GEC50 growth inhibition. Type of data set: cell-based. In outline: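 Lister 427 L224 bloodstream parasites were plated at 10,000 cells/ml in HMI-9 across a compound concentration series and grown 48 h at 37 °C, 5% CO2. Cells were then stained with 5 μM Sytox Orange for 15 min at 37 °C and counted by fixed-volume flow cytometry in a live/Sytox-negative gate. Dose-response metrics came from growth-rate-inhibition analysis (GRMetric).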

The target in data set [4] is T1, TbBdf3 (Trypanosoma brucei brucei, UniProt Q383S2).
T1 sequence (Q383S2 1-221): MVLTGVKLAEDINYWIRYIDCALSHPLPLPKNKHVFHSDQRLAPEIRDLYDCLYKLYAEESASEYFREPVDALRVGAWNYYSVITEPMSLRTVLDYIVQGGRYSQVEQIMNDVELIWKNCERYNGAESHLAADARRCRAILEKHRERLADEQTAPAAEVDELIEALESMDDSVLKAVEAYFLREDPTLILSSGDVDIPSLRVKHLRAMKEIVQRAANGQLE
The experiment in a line: ITC binding to TbBdf3. More on the design: species or system T. brucei. The method in brief: (§1)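 ITC at 15 °C. His6-tagged bromodomain protein was dialysed against 20 mM HEPES pH 7.5, 150 mM NaCl, 0.5 mM TCEP, 1% DMSO. Typically 2.0 mM protein was injected in 2–3 μL increments into 200 μM ligand in the cell. Baseline-corrected isotherms were fitted. Each titration was run at least twice; reported values come from single experiments with fit error.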

The target in data set [5] is T2, TbBdf2 (Trypanosoma brucei brucei, UniProt Q38AM1).
T2 sequence (Q38AM1 9-123): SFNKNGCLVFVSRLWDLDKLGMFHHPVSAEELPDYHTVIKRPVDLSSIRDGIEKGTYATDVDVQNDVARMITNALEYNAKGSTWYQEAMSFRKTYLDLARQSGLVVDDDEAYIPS
The experiment in a line: ITC binding to TbBdf2. Set-up: species or system T. brucei. To be noted: 15 °C; n set to 1.0; single experiment, error of the fit. In outline:
as §1

In data set [6] the target is T1, TbBdf3. The experiment in a line: SPR binding to TbBdf3. Set-up: species or system T. brucei. To be noted: for Rmax: TbBdf3, SPR fit, (locked) = as printed. The method in brief:
(§2)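 Purified His6-tagged bromodomain protein was labelled with DBCO-PEG4-NHS ester (3-fold molar excess, 2 h, room temperature), quenched with ethanolamine, and coupled to an azide chip at pH 4.0 (~6000 RU). Run in duplicate, standard error.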

Data set [7] has as its system T. brucei parasites. The experiment in a line: Percent of live cells by forward and side scatter gating. Type of data set: cell-based. To be noted: flow cytometry live gate. The method in brief: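 Lister 427 L224 bloodstream parasites were cultured in HMI-9 at 37 °C, 5% CO2 and treated 48 h or 72 h at set concentrations, with DMSO controls. Viability is the percentage of cells falling in a live gate set on forward and side scatter by flow cytometry.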

The target of data set [8] is T3, hBRD4 (Homo sapiens, UniProt O60885). The experiment in a line: SPR binding to hBRD4. The note with it: for Rmax: hBRD4, SPR fit, (locked) = as printed. For orientation: SPR reads the build-up and loss of mass on a sensor chip optically.
Data set [9] has as its target T3, hBRD4. The experiment in a line: ITC binding to hBRD4.
Data set [10] deals with T2, TbBdf2. The experiment in a line: SPR binding to TbBdf2. Set-up: species or system T. brucei. To be noted: for Rmax: SPR fit, (locked) = as printed; for Kd: read-out: SPR KD, duplicate, standard error. In outline: as §2
Data set [11] in a line: Solubility at ITC ligand concentration. To be noted: at 200 μM, ITC assay. Type of data set: physicochemical. In general terms: Isothermal titration calorimetry measures the heat released or taken up as one component is titrated into another.

For `NCCCCCCNC(=O)c1ccccc1.O=C(O)C(F)(F)F` [AP-08-190, N-(6-aminohexyl)benzamide 2,2,2-trifluoroacetate], the “procyclin surface expression” value in data set [1] is listed as “Neither DMSO nor the control compound AP-08-190 increased procyclin surface expression”. Further, the “fold change in EP1/GFP mean fluorescence intensity compared to DMSO” value in [2] (20 μM) was found to be 1.2 fold.
For orientation: Kd means the equilibrium constant for the complex coming apart. For `COc1cc2c(N[C@H](C)c3ccccn3)c(C(=O)NCCCCCCN)cnc2cc1-c1c(C)noc1C` [AP-08-188, N-(6-Aminohexyl)-7-(3,5-dimethylisoxazol-4-yl)-6-methoxy-4-((R)-1-(pyridin-2-yl)ethylamino)quinoline-3-carboxamide], the EC50 in data set [3] was 1.74 ± 0.044 µM. The Kd in [4] came out at 87 ± 21 µM; in data set [6], 30 ± 21 µM; in data set [8], 0.29 ± 0.17 µM; in data set [9], 0.68 ± 0.15 µM; in [10], 45 ± 31 µM. The “TbBdf2, ITC KD” value in data set [5] is given as “No binding”. For the same compound, in data set [6], the “SPR binding to TbBdf3” value was “weak binding”. Besides, the figures for the Rmax in [6], in data set [8] and in data set [10] were 143 ± 51 RU, 135 ± 27 RU and 85 ± 35 RU, respectively. In [7], the “percentage of live cells compared to DMSO controls” value is “significantly lower”. Further, in data set [2] (5 μM), the “EP1/GFP mean fluorescence intensity” value is “highest”.
For the compound `COc1cc2c(cc1-c1ccc(C(=O)NCCCCCCCCNC(=O)OC(C)(C)C)cc1)ncc1[nH]c(=O)n([C@H](C)c3ccccn3)c12` [AP-09-008, (R)-tert-Butyl 8-(4-(8-methoxy-2-oxo-1-(1-(pyridin-2-yl)ethyl)-2,3-dihydro-1H-imidazo[4,5-c]quinolin-7-yl)benzamido)octylcarbamate], in data set [3], the EC50 was found to be 1.27 ± 0.046 µM. The Kd in data set [6] is 1.43 ± 0.32 µM; in [8], 6.1 ± 3.6 µM; in data set [10] it was 1.68 ± 0.34 µM. Moreover, the Rmax in data set [6] is 36.9 ± 1.9 RU; in data set [8], 14.2 ± 1.8 RU; in data set [10], 27.1 ± 1.2 RU. The “percentage of live cells compared to DMSO controls” value in data set [7] is “significantly lower”. The “EP1/GFP mean fluorescence intensity” value in data set [2] (5 μM) is on record as “strong increase”. Besides, in [11], the “solubility” value was “insolubility”.
`COCCOCCOCCOC(=O)c1ccc(-c2cc3ncc4[nH]c(=O)n([C@H](C)c5ccccn5)c4c3cc2OC)cc1` [AP-09-191, (R)-2-(2-(2-Methoxyethoxy)ethoxy)ethyl 4-(8-methoxy-2-oxo-1-(1-(pyridin-2-yl)ethyl)-2,3-dihydro-1H-imidazo[4,5-c]quinolin-7-yl)benzoate]: the dissociation constant (Kd) is 22 ± 11 µM in [4], 56 ± 31 µM in data set [6], 60 ± 26 µM in data set [8] and 44 ± 31 µM in data set [10]. Further, the Rmax in [6], in [8] and in data set [10] was 200 (locked) RU in each case. For the same compound, the “EP1/GFP mean fluorescence intensity” value in [2] (20 μM) was “increased mean fluorescence intensity of GFP”. Moreover, the “hBRD4, ITC KD” value in data set [9] (15 °C, n set to 1.0, single experiment, error of the fit) is “No binding”.
